Here are results for 33 molecules from ChEMBL document CHEMBL1125159, “Synthesis and antihyperglycemic activity of novel 5-(naphthalenylsulfonyl)-2,4-thiazolidinediones” (J Med Chem, 1990).

For data set [1], the species on record is Mus musculus. As to the kind of experiment: Decrease in blood glucose in mice compared to vehicle controls. In kind it is functional, organism-based. The method in brief: (§1)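 Male genetically diabetic db/db mice (C57BL/KsJ, 3–7 months old), 4–6 per group. Compound 100 mg/kg given by oral gavage once daily for 4 days in 2% Tween 80/saline. Mice fasted 18 h before the final dose. Insulin 0.5 unit/kg sc given 2 h after drug. Tail-tip blood taken 2 h later from unanesthetized mice. Plasma glucose reported as percent change versus vehicle group, mean ± SE.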

The subject of data set [2] is Mus musculus. As to the kind of experiment: Plasma glucose level in diabetic db/db mice at a dose of 100 mg/kg per day for four days administered orally after fed state.
A short description of data set [3]: Ionization constant for the compound. The class given is physicochemical.
Data set [4] is filed under the species Mus musculus. As to the kind of experiment: Percent decrease in blood glucose relative to vehicle-treated group with use of four to six mice. In kind it is functional. The procedure, abridged:
as §1

Data set [5] relates to Rattus norvegicus. The data set can be described thus: Plasma glucose level in 24 hr fasted Sprauge-Dawley rats at a dose of 200 mg/kg per day in four divided doses which were administered intraperitoneally. In kind it is functional, organism-based. The method in brief: (§2)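 24 h-fasted Sprague-Dawley rats were dosed ip at 200 mg/kg per day in four divided doses. They were then anesthetized with halothane and blood was drawn from the iliac artery for blood lactate and plasma glucose. N = 8 rats per group, compared with vehicle (p < 0.05).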

In data set [6] the test system is Rattus norvegicus. As to the kind of experiment: Blood lactate level in 24 hr fasted Sprauge-Dawley rats at a dose of 200 mg/kg per day in four divided doses which were administered intraperitoneally,. In kind it is functional. To be noted: route intraperitoneal. The method in brief:
as §2

Data set [7] relates to Mus musculus. As to the kind of experiment: Plasma glucose level in diabetic db/db mice at a dose of 100 mg/kg per day for four days administered orally after 18-h fasted state.
The subject of data set [8] is Rattus norvegicus. The data set can be described thus: Evaluated for the plasma glucose level in 24 hr fasted Sprauge-Dawley rats at a dose of 200 mg/kg/day in four divided doses administered intraperitoneally. The class given is functional, organism-based. The procedure, abridged: as §2
The test system of data set [9] is Rattus norvegicus. As to the kind of experiment: Evaluated for the blood lactate level in 24 hr fasted Sprague-Dawley rats at a dose of 200 mg/kg/day in four divided doses administered intraperitoneally. To be noted: route intraperitoneal. The class given is functional. The procedure, abridged: as §2
Data set [10] deals with Rattus norvegicus. The data set can be described thus: Blood lactate level in 24 hr fasted Sprauge-Dawley rats at a dose of 200 mg/kg per day in four divided doses which were administered intraperitoneally. The settings on record: route intraperitoneal. In kind it is functional. The procedure, abridged: as §2

Active and inactive are the calls of the source. The calls are words filed in the database; no cut-off is given here.

Regarding `O=C1NC(=O)C(Sc2ccc3ccccc3c2Br)S1` (stereo unspecified), in the data set listed under Mus musculus [1], the Decrease entry was “inactive”.

Take `CCOC(=O)Oc1ccc2cc(SC3SC(=O)NC3=O)ccc2c1` (stereo unspecified): in the data set listed under Mus musculus [1], the Decrease entry was “inactive”.

Consider `O=C1NC(=O)C(S(=O)(=O)c2ccc3ccccc3c2)S1` (stereo unspecified), for which the Plasma glucose level was 352 mg/dL in the data set on Mus musculus [2], 77 mg/dL with Rattus norvegicus [5] and 243 mg/dL in the data set with Mus musculus [7]. In data set [3], this molecule returned a pKa of 3.95. Also, in the data set listed under Mus musculus [4], the Decrease is recorded as -63%. This molecule also yielded a Blood lactate in the data set with Rattus norvegicus [6] of 7.2 mg/dL.

`CCCCCCCCSC1SC(=O)NC1=O` (stereo unspecified): the Decrease entry in the data set listed under Mus musculus [1] was “inactive”.

As to `O=C1NC(=O)C(S(=O)(=O)c2cccc3ccccc23)S1` (stereo unspecified), the Decrease in the data set listed under Mus musculus [4] was -34%.

As to `O=C1NC(=O)C(Sc2ccc3cc(O)c(O)cc3c2)S1` (stereo unspecified), the Decrease entry in the data set listed under Mus musculus [1] is “inactive”.

`CC1(COc2ccc(S(=O)(=O)C3SC(=O)NC3=O)cc2)CCCCC1` (stereo unspecified): the Decrease entry in the data set filed under Mus musculus [1] was “inactive”.

In the case of `CCOC(=O)Oc1cc2ccc(SC3SC(=O)NC3=O)cc2cc1OC(=O)OCC` (stereo unspecified), the Decrease in the data set listed under Mus musculus [4] is -22%.

Take `CCOC(=O)Oc1ccc2cc(S(=O)(=O)C3SC(=O)NC3=O)ccc2c1` (stereo unspecified): in the data set listed under Mus musculus [1], the Decrease entry was “inactive”.

In the case of `O=C1NC(=O)C(S(=O)(=O)Cc2ccc3ccccc3c2)S1` (stereo unspecified), in the data set listed under Mus musculus [1], the Decrease entry was “inactive”.

Turning to `CCOC(=O)Oc1cc2ccc(S(=O)(=O)C3SC(=O)NC3=O)cc2cc1OC(=O)OCC` (stereo unspecified), the Decrease result in the data set listed under Mus musculus [1] was “inactive”.

With `O=C1NC(=O)C(S(=O)(=O)c2ccc(Br)cc2)S1` (stereo unspecified), the Decrease result in the data set filed under Mus musculus [1] was “inactive”.

`COc1ccc2c(S(=O)(=O)C3SC(=O)NC3=O)cccc2c1C(F)(F)F` (stereo unspecified): in the data set filed under Mus musculus [4], the Decrease is -40%.

Consider `O=C1NC(=O)C(Oc2ccc3ccccc3c2)S1` (stereo unspecified), for which the Decrease result in the data set listed under Mus musculus [1] is “inactive”.

In the case of `CN1C(=O)SC(S(=O)(=O)c2cccc3c(Br)cccc23)C1=O` (stereo unspecified), the Decrease entry in the data set filed under Mus musculus [1] is “inactive”.

As to `CN1C(=O)SC(C)(S(=O)(=O)c2cccc3c(Br)cccc23)C1=O` (stereo unspecified), the Decrease entry in the data set filed under Mus musculus [1] was “inactive”.

As to `CCCCCCCCS(=O)(=O)C1SC(=O)NC1=O` (stereo unspecified), in the data set listed under Mus musculus [1], the Decrease result is “inactive”.

With `O=C1NC(=O)C([S+]([O-])c2ccc3ccccc3c2)S1` (stereo unspecified), the Decrease entry in the data set listed under Mus musculus [1] is “inactive”.

With `COc1ccc2cc(S(=O)(=O)C3SC(=O)NC3=O)ccc2c1C(F)(F)F` (stereo unspecified), the Decrease result in the data set filed under Mus musculus [1] was “inactive”.

For `O=C1NC(=O)C(CSc2ccc3ccccc3c2)S1` (stereo unspecified), the Decrease result in the data set listed under Mus musculus [1] is “inactive”.

`O=C1NC(=O)C(Cc2ccc3ccccc3c2)S1` (stereo unspecified) showed a pKa in data set [3] of 6.83. Also, the Decrease in the data set listed under Mus musculus [4] is on record as -38%.

In the case of `O=C1NC(=O)C(S(=O)(=O)c2cccc3c(Br)cccc23)S1` (stereo unspecified), in the data set listed under Mus musculus [4], the Decrease is listed as -29%.

As to `O=C1NC(=O)C(S(=O)(=O)c2ccc(F)cc2)S1` (stereo unspecified), the Decrease result in the data set listed under Mus musculus [1] is “inactive”.

`COc1ccc2cc(SC3SC(=O)NC3=O)ccc2c1C(F)(F)F` (stereo unspecified): the Decrease in the data set listed under Mus musculus [4] is reported as -32%.

With `N=C(N)NC(=N)NCCc1ccccc1` [PHENFORMIN], the Plasma glucose level in the data set with Rattus norvegicus [8] came out at 85 mg/dL. Further, in the data set on Rattus norvegicus [9], the Blood lactate stood at 12.2 mg/dL.

As for `O=C1NC(=O)C(Sc2ccc3cc(O)ccc3c2)S1` (stereo unspecified), in the data set listed under Mus musculus [4], the Decrease is recorded as -19%.

In turn, `O=C1NC(=O)C(Sc2ccc3ccccc3c2)S1` (stereo unspecified) yielded a pKa in data set [3] of 5.58. In the data set filed under Mus musculus [4], the Decrease was -29%.

On to `COc1cccc2cccc(S(=O)(=O)C3SC(=O)NC3=O)c12` (stereo unspecified), for which the Decrease entry in the data set listed under Mus musculus [1] is “inactive”.

For the molecule `COc1ccc2cc(S(=O)(=O)C3SC(=O)NC3=O)ccc2c1Br` (stereo unspecified), the Decrease result in the data set listed under Mus musculus [1] was “inactive”.

On to `CC1(S(=O)(=O)c2cccc3ccccc23)SC(=O)NC1=O` (stereo unspecified), for which the Decrease entry in the data set filed under Mus musculus [1] is “inactive”.

Turning to `CC1(COc2ccc(CC3SC(=O)NC3=O)cc2)CCCCC1` (stereo unspecified) [CIGLITAZONE], the Plasma glucose level with Mus musculus [2] amounted to 313 mg/dL; with Rattus norvegicus [5], 83 mg/dL; with Mus musculus [7] it was 285 mg/dL. Besides, the Blood lactate in the data set on Rattus norvegicus [10] is 8 mg/dL. The pKa in data set [3] was determined as 6.82. Besides, the Decrease in the data set listed under Mus musculus [4] is listed as -35%.

On to `O=C1NC(=O)C(S(=O)(=O)c2ccc3cc(OCc4ccccc4)ccc3c2)S1` (stereo unspecified), for which the Decrease entry in the data set listed under Mus musculus [1] is “inactive”.

As to `O=C1NC(=O)C(S(=O)(=O)c2ccc3ccccc3c2Br)S1` (stereo unspecified), the Decrease result in the data set filed under Mus musculus [1] is “inactive”.
